PG9 binder: small molecules binding HIV-1 gp120 antibody PG9; TR-FRET gp120-PG9 antibody binding; inhibition, % at 6.7 µM; 0.43% of 360,000 active; AID 624416; in the data active means inhibition above about 8.5%
PKA-R1A activ: PKA-R1A complex activation; P00514+P68181; PKA-R1A dissociation, Cy5-IP20 fluorescence polarization; scaled: DMSO 0%, 113 µM cGMP 100%; activation, % at 11.4 µM; 0.083% of 340,000 active;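 active means percent activation above the mean of all tested compounds plus 3 SD, cut at about 19% in these data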;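 further: higher means more PKAc released from R1A so a rise in polarization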
PKA-R2B activ: PKA-R2B complex activation; 0.079% of 340,000 active; activation, % at 11.4 µM; PKA-R2B holoenzyme dissociation, Cy5-IP20 fluorescence polarization; R2B truncated from residue 108, S112A mutant; 0% DMSO only, 100% 113 µM cGMP; P22694+P31323;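 active means activation above a cutoff set at the mean over all compounds plus 3 SD, cut at about 18% in these data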;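 further: higher means more holoenzyme dissociation and a rise in polarization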
NR2E3 ag-1: NR2E3 (human) agonism; Q9Y5X4; GST-NR2E3/biotin-RetCOR TR-FRET, 1536-well; inhibition of corepressor binding, % at 4.78 µM; 0.12% of 320,000 active;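 active means percent inhibition above the cutoff of mean plus 3 SD of all tested compounds, set per screening campaign, cut at about 20% in these data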;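 further: 0% = DMSO wells and 100% = biotin wells as full block of FRET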
Target sequence (Q9Y5X4 whole entry, looked up): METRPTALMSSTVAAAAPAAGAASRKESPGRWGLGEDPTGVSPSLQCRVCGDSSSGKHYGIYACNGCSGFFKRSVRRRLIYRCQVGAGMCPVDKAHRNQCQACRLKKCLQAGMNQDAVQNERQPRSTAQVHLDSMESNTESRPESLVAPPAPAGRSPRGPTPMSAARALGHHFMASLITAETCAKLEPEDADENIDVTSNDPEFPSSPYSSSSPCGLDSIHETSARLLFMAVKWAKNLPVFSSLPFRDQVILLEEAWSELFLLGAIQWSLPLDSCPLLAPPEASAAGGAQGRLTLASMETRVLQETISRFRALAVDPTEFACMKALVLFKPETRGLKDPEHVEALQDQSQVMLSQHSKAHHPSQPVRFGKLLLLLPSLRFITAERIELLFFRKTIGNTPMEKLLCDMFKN
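Material: NR2E3–RetCOR corepressor complex / Incubation: Compound–protein incubation for 5 h at 4 °C / Dosing: compound at 4.8 µM, single dose / Detection: time-resolved FRET / Benchmarks: high control biotin, low control 0.6% DMSO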
Rev-erbA mod: modulators of human Rev-erb alpha DNA binding | 0.79% of 370,000 active | P20393 | Rev-erbα–FITC-DNA binding, fluorescence polarization, 90 min | AID 1259318 | activity, % at 10 µM;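 active means activity above about 14%, limit read from the data; passing the limit was not always enough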;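 further: 0% = DMSO wells with 35 nM protein and 100% = DMSO wells with 750 nM protein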
NR2E3 ag-2: agonists of human NR2E3 nuclear receptor | Q9Y5X4 | AID 602229 | 0.35% of 360,000 active | CHO-S Gal4-NCOR/VP16-NR2E3 two-hybrid, luciferase | inhibition of corepressor binding, % at 3.98 µM;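 active means inhibition above the mean of all tested compounds plus 3 SD, cut at about 70% in these data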;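 further: 0% = DMSO with NR2E3 transfected cells and 100% = cells lacking NR2E3 construct; higher means lower luciferase signal from less NR2E3 corepressor binding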
Rev-erbA confirm: confirmation of modulators of human Rev-erb alpha DNA binding | 61% of 3,000 active | shares compounds with Rev-erbA mod | activation, % at 25 µM | Rev-erb alpha FITC-DNA binding, fluorescence polarization, 90 min | AID 1259319;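 active means activation at or above a set limit, or at least 3 SD above the negative control mean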;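 further: 0% = 35 nM protein with DMSO and 100% = 750 nM protein high control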
RORg counter: counter-screen for Rev-erb alpha modulators: RORgamma DNA binding; IC50, µM; shares compounds with Rev-erbA mod; AID 1259320; 8% of 910 active; purified RORgamma protein-FITC-DNA binding, fluorescence polarization;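 active means Compounds whose fitted half-maximal concentration for disrupting protein-DNA binding is below 10 micromolar; the record names Rev-erb in its text, so the target is in doubt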
* marks the source's active call; other numbers are inactive results; i = inactive; nt = no result given. Compounds with a hit are over-represented: about 1.6% of the library has one in this group of screens.

SMILES	PG9 binder	PKA-R1A activ	PKA-R2B activ	NR2E3 ag-1	Rev-erbA mod	NR2E3 ag-2	Rev-erbA confirm	others
O=C(Cn1sc2ccccc2c1=O)Nc1ccccc1	1	0	-3	nt	15*	-4	-4
COc1ccc(Cc2c(-c3ccccc3)nc3c4ccccc4ccn23)c(C)c1	0	nt	nt	nt	1	-49	nt
Cc1ccc(OCc2nnc(SCC(=O)c3ccccc3)n2-c2ccccc2)cc1	-3	-17	-8	1	-3	6	nt
COC(=O)c1c(NC(=O)C2Cc3ccccc3C(=O)O2)sc2c1CCCC2 (configuration not stated)	0	7	-5	3	50*	-31	22*
O=C1CCC(C(=O)OCC(=O)c2ccccc2)N1 (configuration not stated)	0	-10	-10	3	-1	-22	nt
Cc1ccc(Sc2cnc3ccccc3n2)cc1	6	-12	-10	5	40*	-45	33*	RORg counter=>40
Cc1cccc(NC(=O)c2cc(NC(=O)c3ccccc3)ccc2N2CCCCC2)c1	1	-3	7	0	34*	-6	1
Cc1c(C)c2c(c(C)c1OC(=O)CCC(=O)OCCO)CCC(C)(CCCC(C)CCCC(C)CCCC(C)C)O2 (configuration not stated)	nt	nt	nt	nt	3	nt	nt
Cn1c(SCC(=O)Nc2ccc(Cl)cc2)nnc1C1CC1	3	-1	-8	3	1	-11	nt
CN(C)C=Nc1nc2c(Br)ccc(Br)c2cc1C(=O)NCC(C)(C)C	nt	nt	nt	nt	23*	nt	40*	RORg counter=>40
COc1ccc(Nc2nc3cc(C)ccc3cc2C#N)c(OC)c1	0	-3	-4	3	1	-20	nt
CC(=O)NC(Cc1ccc2c(c1)OCO2)C(=O)N1CCCC1 (configuration not stated)	nt	nt	nt	nt	-2	nt	nt
COC(=O)C1CN(Cc2ccc(F)cc2)CCS(=O)(=O)N1Cc1cn(Cc2ccccc2)nn1 (configuration not stated)	nt	nt	nt	nt	1	nt	nt
COc1ccc(/C=N\NC(=O)c2ccccc2[N+](=O)[O-])cc1COc1c(F)c(F)c(F)c(F)c1F	-1	-13	-11	-1	20*	9	14
CCOc1ccc(-n2c(SCC(=O)Nc3ccc(OCc4ccccc4)cc3)nnc2-c2ccc(Cl)cc2)cc1	nt	nt	nt	nt	2	nt	nt
COc1cc(C2C(C(=O)c3ccc(C)o3)=C(O)C(=O)N2c2cc(C)on2)cc(OC)c1OC (configuration not stated)	2	2	-1	-2	2	-3	nt
O=C1CCCc2nc(N3CCN(c4ccccc4)CC3)ncc21	0	0	1	-1	24*	-38	18*
Cc1cccc(-c2nsc(SCC(=O)Nc3ccc4c(c3)OCO4)n2)c1	0	-5	-8	4	-3	-40	nt
COc1ccc(OC)c(CN2C(=O)CSCCC2(C)c2nnnn2C2CCCC2)c1 (configuration not stated)	nt	nt	nt	nt	-12	nt	nt
Cc1ccc2[nH]c(C)c(/C=C/c3cc[n+](C)cc3)c2c1	-26	-3	-8	nt	235*	11	182*	RORg counter=>40
CCn1ncc(Br)c1C(=O)Nc1cc(C(=O)OC)ccc1C(=O)OC	1	-11	-10	2	45*	-59	24*
CCOC(=O)c1c(NC(=O)CSc2nc(C)cc(C)c2C#N)sc(C(C)=O)c1C	2	-2	9	1	35*	-40	17*
O=C(Nc1ccc(O)c(-c2nc3ccccc3s2)c1)C1=COCCO1	0	10	10	-4	494*	-41	259*	RORg counter=>40
O=C(Nc1ccc2c(c1)COC2=O)c1ccc(Cl)c(Cl)c1	7	12	17	-6	48*	-35	27*
CCOC(=O)CC[C@H]1CC[C@]2(CCCN(C(=O)C3CCCC3)C2)O1	nt	nt	nt	nt	6	nt	nt
SMILES	PG9 binder	PKA-R1A activ	PKA-R2B activ	NR2E3 ag-1	Rev-erbA mod	NR2E3 ag-2	Rev-erbA confirm	others
Cc1cc(C)cc(N(CC(=O)NC2CCC(C)CC2)S(=O)(=O)c2cccs2)c1 (configuration not stated)	nt	nt	nt	nt	-6	nt	nt
C(=N\Nc1nc(Nc2ccccc2)nc(N2CCOCC2)n1)/c1c[nH]c2ccccc12	-1	nt	nt	-1	0	nt	nt
Cc1cc(-c2nc3cccnc3s2)ccc1NS(=O)(=O)c1ccc2c(c1)OCCO2	2	-2	-1	3	25*	2	-4
O=C(NCCOc1ccccc1)c1ccc2c(c1)S(=O)(=O)c1cc(Cl)ccc1C2=O	0	3	-4	nt	23*	-11	15
COc1cc2oc(=O)cc(-c3ccc(-c4ccc(CO)cc4)cc3)c2c(OC)c1OC	0	4	2	nt	30*	-59	28*	RORg counter=>40
Cc1nc(N2CCN(c3ccccn3)CC2)c2c(C)c(C(=O)Nc3ccccc3F)sc2n1	2	15	-4	0	15	5	nt
COc1cccc(N2CCN(c3ncnc4c3[nH]c3ccccc34)CC2C)c1 (configuration not stated)	1	nt	nt	-3	-3	nt	nt
COc1ccc(Cl)cc1C(=O)Nc1cccc(-c2ccc3nncn3n2)c1	4	-10	2	-164	128*	20	183*	RORg counter=>40
CCOc1ccc(CCNC(=O)Cn2ncn3nc(-c4ccc(OC)cc4)cc3c2=O)cc1OCC	2	-10	3	1	23*	-3	-2
CCCC(=O)OC12CCCN(C1)/C(=C/c1cccc(N(C)C)c1)C2 (configuration not stated)	nt	nt	nt	nt	2	nt	nt
CCN1C(=O)[C@H]2[C@@H](c3ccc(-c4cc(C(C)=O)cs4)cc3)N3CCCC[C@@]3(C(=O)OC)[C@H]2C1=O	0	1	-15	4	30*	-24	21*
COC(=O)c1cc(-c2cc(Cl)cc(Cl)c2)c(=O)n2c1CCC2	nt	nt	nt	nt	11	nt	nt
Cc1ccc(Cn2nnc3c2-c2ccccc2S(=O)(=O)N(C2CC2)C3)cc1	nt	nt	nt	nt	-3	nt	nt
C[C@@H](CO)N(Cc1cn(Cc2ccccc2)nn1)S(=O)(=O)c1ccc(F)cc1Br	nt	nt	nt	nt	6	nt	nt
COC(CNC(=O)c1ccc2c(=O)n(Cc3ccc(Cl)cc3)c(=S)[nH]c2c1)OC	-1	-10	-10	nt	29*	-27	12
N#Cc1cc2cc3c(cc2nc1Cl)OCCO3	1	0	-10	nt	27*	-22	22*
COc1ccc(-n2c(C)cc(C(=O)COC(=O)c3cc(NC(=O)c4cccs4)c(OC)c(OC)c3)c2C)cc1	-1	-12	-7	3	32*	-19	0

Assay outcomes: PubChem BioAssay, several laboratories
